Molecules are shown by their SMILES. pIC50: −log10 of the molar value.

Assay [1] addresses Aldo-keto reductase family 1 member B1 (Rattus norvegicus, UniProt P07943). Put plainly: Inhibition of Wistar rat eye lens aldose reductase-2 using D-L glyceraldehyde as substrate assessed as oxidation of NADPH preincubated for 10 mins followed by substrate addition measured for 4 mins by spectrophotometric analysis.
The test system of assay [2] is Aldehyde reductase AKR1A1 (Rattus norvegicus). Put plainly: Inhibition of Wistar rat kidney aldehyde reductase-1 using D-glucuronate as substrate assessed as oxidation of NADPH at 10 uM preincubated for 10 mins followed by substrate addition measured for 4 mins by spectrophotometric analysis relative to control.
The target of assay [3] is Aldo-keto reductase family 1 member B1 (Rattus norvegicus) (UniProt P07943). Put plainly: Inhibition of Wistar rat eye lens aldose reductase-2 using D-L glyceraldehyde as substrate assessed as oxidation of NADPH at 10 uM preincubated for 10 mins followed by substrate addition measured for 4 mins by spectrophotometric analysis relative to control. In a few lines:
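ALR2 was taken from Wistar rat lens homogenate. It was fractionated with ammonium sulfate (40% and 50% supernatants, then a 75% cut), dissolved in 0.05 M NaCl, dialyzed and stored at −20 °C. The 1 mL assay ran at 30 °C with 0.10 mM NADPH solution, 0.1 M sodium phosphate pH 6.2 and D,L-glyceraldehyde substrate. Compounds were in DMSO diluted with water, 10^-5 M final, with a substrate-free blank rate subtracted.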

Consider `O=C(O)Cn1c(=O)c(/C=C/c2ccc(F)cc2)nc2cc(Cl)ccc21`, for which the pIC50 in assay [1] was 6.18. For the same compound, the inhibition in assay [2] is 25%. For `O=C(O)Cn1c(=O)c(CCc2ccc(F)cc2)nc2ccccc21`, in that order: 5.94 and 40%. As for `O=C(O)Cn1c(=O)c(/C=C/c2ccc(F)cc2)nc2cc([N+](=O)[O-])ccc21`, the negative logarithm of the IC50 (pIC50) in assay [1] is 6.44. The inhibition in assay [2] was 25%.

For `O=C(O)Cn1c(=O)c(CCc2ccccc2)nc2ccccc21`, the pIC50 in assay [1] was 6.84. In addition, the inhibition in assay [2] is 22%.

For `COc1ccc(N2CCN(c3nc4ccccc4n(CC(=O)O)c3=O)CC2)cc1`, the pIC50 in assay [1] is 5.12. Moreover, in assay [2], the inhibition is 48%. As for `O=c1c(/C=C/c2ccc(F)cc2)nc2ccccc2n1Cc1ccc([N+](=O)[O-])cc1`, the inhibition in assay [3] worked out at 24%. `O=C(O)Cn1c(=O)c(/C=C/c2ccccc2)nc2ccc(Cl)cc21`: the pIC50 in assay [1] is 5.41. The inhibition in assay [2] was 35%.

For the compound `CC(C)(C)NC(=O)/C=C/c1nc2ccccc2n(CC(=O)O)c1=O`, the pIC50 in assay [1] is 5.73. For the same compound, in assay [2], the inhibition is 25%. `O=c1c(-c2csc3ccccc23)nc2ccccc2n1Cc1ccc([N+](=O)[O-])cc1`: in assay [3], the inhibition came to 32%. Same read-out and setting: in the case of `O=c1c(/C=C/c2ccccc2)nc2ccccc2n1Cc1ccc([N+](=O)[O-])cc1` it was 30%.

With `O=c1c(N2CCN(c3cccc(C(F)(F)F)c3)CC2)nc2ccccc2n1Cc1ccc([N+](=O)[O-])cc1`, the inhibition in assay [3] is 42.9%.

On to `O=C(O)Cn1c(=O)c(Nc2ccc(F)cc2F)nc2cc([N+](=O)[O-])ccc21`, for which the pIC50 in assay [1] was 6.55. Besides, the inhibition in assay [2] stood at 41%. Regarding `O=c1c(N2CCN(c3cnccn3)CC2)nc2ccccc2n1Cc1ccc([N+](=O)[O-])cc1`, the inhibition in assay [3] turned out to be 24%. Same read-out and setting: in the case of `O=c1c(N2CCN(CCN3CCOCC3)CC2)nc2ccccc2n1Cc1ccc([N+](=O)[O-])cc1` it was 23%; in that of `CC(C)(C)NC(=O)/C=C/c1nc2ccccc2n(Cc2ccc([N+](=O)[O-])cc2)c1=O`, 36.2%. On to `O=C(O)Cn1c(=O)c(/C=C/c2ccccc2)nc2ccccc21`, for which the negative logarithm of the IC50 (pIC50) in assay [1] is 6.09. The inhibition in assay [2] was 32%.

For `O=C(O)Cn1c(=O)c(/C=C/c2ccc(F)cc2)nc2ccccc21`, the pIC50 in assay [1] was 5.84. Further, the inhibition in assay [2] stood at 47%. Turning to `COc1ccc(N2CCN(c3nc4ccccc4n(Cc4ccc([N+](=O)[O-])cc4)c3=O)CC2)cc1`, the inhibition in assay [3] amounted to 26%.

The term pIC50 denotes the negative decadic logarithm of the IC50, by convention in mol/L. Broadly, the inhibition is the drop in the measured response relative to a control, in per cent.

The values are drawn from ChEMBL document CHEMBL3259520, “Structure-activity relationships studies of quinoxalinone derivatives as aldose reductase inhibitors” (Eur J Med Chem, 2014).
